The record followed here is ChEMBL document CHEMBL1126808, “Asymmetric synthesis and biological evaluation of beta-L-(2R,5S)- and alpha-L-(2R,5R)-1,3-oxathiolane-pyrimidine and -purine nucleosides as potential anti-HIV agents” (J Med Chem, 1993).

The test system of assay [1] is Human immunodeficiency virus 1. Put plainly: Cytotoxicity against human peripheral blood mononuclear (PBM) cells […]. The class given is functional. The method, boiled down: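 Uninfected PHA-stimulated human PBM cells were cultured with or without drug, then aliquots were counted in trypan blue. IC50 came from a median-effect plot of dose–effect data.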
Assay [2] concerns Human immunodeficiency virus. Put plainly: Anti-HIV-1 activity against human peripheral blood mononuclear (PBM) cells infected with HIV-1 strain LAV. The class given is functional, organism-based. An outline of the steps:
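Mitogen-stimulated human PBM cells infected with HIV-1 LAV at MOI 0.1 (titred by limiting dilution in PBM cells). Compounds were diluted into medium from 40 mM DMSO stocks (final DMSO <0.25%) and added about 45 min after infection. Read-out was supernatant RT level. EC50 came from a median-effect plot of dose–effect data.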

The term IC50 denotes the concentration at which inhibition is half-maximal. High values mean lower potency, low ones higher potency. For orientation: EC50 means the midpoint of the concentration-response curve.

`Nc1nc(=O)n([C@@H]2CS[C@H](CO)O2)cc1Cl` yielded an IC50 in assay [1] greater than 100 µM. In assay [2] (Human immunodeficiency virus 1), this molecule showed an EC50 of 31.8 µM.

For the molecule `Nc1nc(Cl)c2ncn([C@@H]3CS[C@H](CO)O3)c2n1`, in assay [1], the half-inhibitory concentration (IC50) is greater than 100 µM. Moreover, the EC50 in assay [2] (Human immunodeficiency virus 1) amounted to 9.8 µM.

`OC[C@@H]1O[C@@H](n2cnc3c(Cl)ncnc32)CS1` came in with an IC50 in assay [1] greater than 100 µM. This molecule also displayed an EC50 in assay [2] (Human immunodeficiency virus 1) of 2.75 µM.

On to `Nc1ccn([C@@H]2CS[C@H](CO)O2)c(=O)n1` (stereo in doubt; form 2) [LAMIVUDINE], for which the EC50 in assay [2] amounted to 0.06 µM. This counts as double-digit nanomolar.

As to `Nc1nc(=O)n([C@H]2CS[C@H](CO)O2)cc1I`, the IC50 in assay [1] was greater than 100 µM. This molecule had an EC50 in assay [2] (Human immunodeficiency virus 1) greater than 100 µM.

`Nc1nc(=O)n([C@H]2CS[C@H](CO)O2)cc1Br`: in assay [1], the IC50 was greater than 100 µM. The molecule further returned an EC50 in assay [2] (Human immunodeficiency virus 1) greater than 100 µM.

For `O=c1[nH]c(=O)n([C@@H]2CS[C@H](CO)O2)cc1Br`, in assay [1], the IC50 was greater than 100 µM. For the same molecule, the EC50 in assay [2] (Human immunodeficiency virus 1) is greater than 100 µM.

`O=c1ccn([C@H]2CS[C@H](CO)O2)c(=O)[nH]1` displayed an IC50 in assay [1] greater than 100 µM. The molecule further gave an EC50 in assay [2] (Human immunodeficiency virus 1) of 32.8 µM.

In assay [2], `Nc1ccn([C@@H]2CS[C@H](CO)O2)c(=O)n1` (stereo in doubt; 13) [LAMIVUDINE] returned an EC50 of 0.0018 µM.

As for `Nc1nc(O)c2ncn([C@H]3CS[C@H](CO)O3)c2n1`, the IC50 in assay [1] was greater than 100 µM. The molecule further returned an EC50 in assay [2] (Human immunodeficiency virus 1) greater than 100 µM.

On to `Nc1nc(F)nc2c1ncn2[C@@H]1CS[C@H](CO)O1`, for which the IC50 in assay [1] was greater than 100 µM. Besides, the EC50 in assay [2] (Human immunodeficiency virus 1) came to 16.3 µM.

With `CNc1ncnc2c1ncn2[C@H]1CS[C@H](CO)O1`, in assay [1], the half-inhibitory concentration (IC50) is greater than 100 µM. Also, the response in assay [2] (Human immunodeficiency virus 1) was half-maximal at 13 µM (EC50).

Molecule `Nc1nc(O)c2ncn([C@@H]3CS[C@H](CO)O3)c2n1` registered an IC50 in assay [1] greater than 100 µM. The response in assay [2] (Human immunodeficiency virus 1) was half-maximal at 10.2 µM (EC50).

Molecule `Cc1cn([C@@H]2CS[C@H](CO)O2)c(=O)nc1N` yielded an IC50 in assay [1] greater than 100 µM. The EC50 in assay [2] (Human immunodeficiency virus 1) was 1.9 µM.

`Nc1ccn([C@@H]2CS[C@H](CO)O2)c(=O)n1` (stereo in doubt; 14) [LAMIVUDINE] came in with an IC50 in assay [1] greater than 100 µM. Further, the EC50 in assay [2] came out at 10.1 µM.

For `O=c1ccn([C@@H]2CS[C@H](CO)O2)c(=O)[nH]1`, the IC50 in assay [1] is greater than 100 µM. In assay [2] (Human immunodeficiency virus 1), this molecule displayed an EC50 of 11.7 µM.

`OC[C@@H]1O[C@H](n2cnc3c(Cl)ncnc32)CS1` displayed an IC50 in assay [1] greater than 100 µM. The response in assay [2] (Human immunodeficiency virus 1) was half-maximal at 1.44 µM (EC50).

`Nc1ncnc2c1ncn2[C@H]1CS[C@H](CO)O1`: the IC50 in assay [1] is greater than 100 µM. The molecule also displayed an EC50 in assay [2] (Human immunodeficiency virus 1) of 78.9 µM.

For the molecule `Nc1nc(=O)n([C@@H]2CS[C@H](CO)O2)cc1I`, the IC50 in assay [1] is greater than 100 µM. Besides, a half-maximal effect in assay [2] (Human immunodeficiency virus 1) (EC50) was put at 0.14 µM.

For `Nc1nc(=O)n([C@H]2CS[C@H](CO)O2)cc1F`, the IC50 in assay [1] is greater than 100 µM. This molecule also displayed an EC50 in assay [2] (Human immunodeficiency virus 1) of 0.43 µM.

Molecule `O=c1[nH]c(=O)n([C@H]2CS[C@H](CO)O2)cc1Br` had an IC50 in assay [1] greater than 100 µM. In assay [2] (Human immunodeficiency virus 1), this molecule registered an EC50 of 121 µM.

Regarding `O=c1[nH]c(=O)n([C@H]2CS[C@H](CO)O2)cc1F`, the IC50 in assay [1] was greater than 100 µM. Besides, the EC50 in assay [2] (Human immunodeficiency virus 1) is greater than 100 µM.

Molecule `Nc1nc(Cl)c2ncn([C@H]3CS[C@H](CO)O3)c2n1` had an IC50 in assay [1] greater than 100 µM. The molecule also returned an EC50 in assay [2] (Human immunodeficiency virus 1) of 42.1 µM.

Regarding `Cc1cn([C@H]2C[C@H](N=[N+]=[N-])[C@@H](CO)O2)c(=O)[nH]c1=O` [ZIDOVUDINE], the IC50 in assay [1] is greater than 100 µM. This molecule gave an EC50 in assay [2] (Human immunodeficiency virus 1) of 0.004 µM.

As for `OC[C@@H]1O[C@H](n2cnc3c(O)ncnc32)CS1`, in assay [1], the IC50 is greater than 100 µM. Moreover, the EC50 in assay [2] (Human immunodeficiency virus 1) is greater than 100 µM.

In assay [1], `Cc1cn([C@H]2CS[C@H](CO)O2)c(=O)nc1N` displayed an IC50 greater than 100 µM. In assay [2] (Human immunodeficiency virus 1), this molecule yielded an EC50 of 0.45 µM.

Take `Cc1cn([C@H]2CS[C@H](CO)O2)c(=O)[nH]c1=O`: the IC50 in assay [1] is greater than 100 µM. Moreover, the EC50 in assay [2] (Human immunodeficiency virus 1) was 4.4 µM.

The molecule `Nc1ncnc2c1ncn2[C@@H]1CS[C@H](CO)O1` showed an IC50 in assay [1] greater than 100 µM. It took 1.01 µM to reach a half-maximal effect in assay [2] (Human immunodeficiency virus 1) (EC50).

`Cc1cn([C@@H]2CS[C@H](CO)O2)c(=O)[nH]c1=O` registered an IC50 in assay [1] greater than 100 µM. Also, in assay [2] (Human immunodeficiency virus 1), the EC50 came to 34.3 µM.

In the case of `O=c1[nH]c(=O)n([C@H]2CS[C@H](CO)O2)cc1Cl`, the IC50 in assay [1] was greater than 100 µM. Moreover, the EC50 in assay [2] (Human immunodeficiency virus 1) was greater than 100 µM.

Turning to `Nc1nc(=O)n([C@H]2CS[C@H](CO)O2)cc1Cl`, the IC50 in assay [1] was greater than 100 µM. The molecule also displayed a concentration giving a half-maximal response (EC50) in assay [2] (Human immunodeficiency virus 1) greater than 100 µM.

The molecule `OC[C@@H]1O[C@@H](n2cnc3c(O)ncnc32)CS1` registered an IC50 in assay [1] greater than 100 µM. In assay [2] (Human immunodeficiency virus 1), the EC50 is greater than 100 µM.

In assay [1], `Nc1nc(F)nc2c1ncn2[C@H]1CS[C@H](CO)O1` gave an IC50 greater than 100 µM. Besides, the midpoint of the response in assay [2] (Human immunodeficiency virus 1), the EC50, lay at 15.8 µM.

With `O=c1[nH]c(=O)n([C@@H]2CS[C@H](CO)O2)cc1Cl`, the IC50 in assay [1] is greater than 100 µM. This molecule also returned an EC50 in assay [2] (Human immunodeficiency virus 1) greater than 100 µM.

In assay [2], `Nc1ccn([C@@H]2CS[C@H](CO)O2)c(=O)n1` (stereo in doubt; form 1) [LAMIVUDINE] yielded a 50% effective concentration (EC50) of 0.21 µM. This counts as sub-micromolar.

The molecule `O=c1[nH]c(=O)n([C@H]2CS[C@H](CO)O2)cc1I` returned an IC50 in assay [1] greater than 100 µM. Also, the EC50 in assay [2] (Human immunodeficiency virus 1) is 157 µM.

Regarding `Nc1nc(=O)n([C@@H]2CS[C@H](CO)O2)cc1F` [EMTRICITABINE], the IC50 in assay [1] is greater than 100 µM. In addition, the EC50 in assay [2] (Human immunodeficiency virus 1) turned out to be 0.0013 µM.

`CNc1ncnc2c1ncn2[C@@H]1CS[C@H](CO)O1` returned an IC50 in assay [1] greater than 100 µM. In assay [2] (Human immunodeficiency virus 1), this molecule displayed an EC50 of 15 µM.

`O=c1[nH]c(=O)n([C@@H]2CS[C@H](CO)O2)cc1I`: in assay [1], the IC50 is greater than 100 µM. For the same molecule, a half-maximal response in assay [2] (Human immunodeficiency virus 1) (EC50) required 92.9 µM.

In assay [1], `O=c1[nH]c(=O)n([C@@H]2CS[C@H](CO)O2)cc1F` yielded an IC50 greater than 100 µM. Further, the EC50 in assay [2] (Human immunodeficiency virus 1) is greater than 100 µM.

In the case of `Nc1nc(=O)n([C@@H]2CS[C@H](CO)O2)cc1Br`, the IC50 in assay [1] is greater than 100 µM. This molecule also yielded an EC50 in assay [2] (Human immunodeficiency virus 1) of 2.51 µM.
